{"source": "paper PMC3128788", "about": "(Nuclear medicine and biology, 2011)", "key": {"[1]": {"test_system": "P-gp expressed in Madin-Darby canine kidney (MDCK)-MDR1 cells", "details": "efflux blocked with verapamil; cited from earlier work"}, "[2]": {"format": "in vivo, male Sprague Dawley rats"}, "[3]": {"target": "D2 dopamine receptors (transfected HEK cells) (Homo sapiens, UniProt P14416)", "sequence (P14416 whole entry)": "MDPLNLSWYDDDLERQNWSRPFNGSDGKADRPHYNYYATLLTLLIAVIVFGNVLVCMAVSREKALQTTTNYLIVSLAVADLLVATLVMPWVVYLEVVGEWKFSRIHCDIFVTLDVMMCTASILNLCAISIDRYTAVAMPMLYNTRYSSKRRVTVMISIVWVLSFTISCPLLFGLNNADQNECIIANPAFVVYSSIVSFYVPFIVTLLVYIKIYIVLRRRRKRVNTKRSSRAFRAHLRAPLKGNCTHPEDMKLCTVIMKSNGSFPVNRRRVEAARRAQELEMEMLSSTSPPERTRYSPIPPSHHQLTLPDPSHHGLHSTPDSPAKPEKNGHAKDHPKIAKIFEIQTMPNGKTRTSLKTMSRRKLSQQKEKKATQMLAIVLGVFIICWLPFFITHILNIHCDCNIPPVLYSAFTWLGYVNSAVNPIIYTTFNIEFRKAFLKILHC", "experiment": "Whole cell forskolin-dependent adenylyl cyclase inhibition assay, D2", "format": "cell-based", "details": "intrinsic activity", "summary_of_the_method": "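Transfected HEK cells were prelabelled with 2,8-3H-adenine in serum-free medium for 75 min at 37 °C. They were then incubated with test compound in serum-free medium containing 0.1 mM 3-isobutyl-1-methylxanthine for 20 min at 37 °C. The reaction was stopped with a solution of 10% trichloroacetic acid and 1 mM cyclic AMP, and accumulated 3H-cyclic AMP was measured.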"}, "[4]": {"target": "human D3 dopamine receptors expressed in HEK 293 cells (Homo sapiens, UniProt P35462)", "sequence (P35462 whole entry)": "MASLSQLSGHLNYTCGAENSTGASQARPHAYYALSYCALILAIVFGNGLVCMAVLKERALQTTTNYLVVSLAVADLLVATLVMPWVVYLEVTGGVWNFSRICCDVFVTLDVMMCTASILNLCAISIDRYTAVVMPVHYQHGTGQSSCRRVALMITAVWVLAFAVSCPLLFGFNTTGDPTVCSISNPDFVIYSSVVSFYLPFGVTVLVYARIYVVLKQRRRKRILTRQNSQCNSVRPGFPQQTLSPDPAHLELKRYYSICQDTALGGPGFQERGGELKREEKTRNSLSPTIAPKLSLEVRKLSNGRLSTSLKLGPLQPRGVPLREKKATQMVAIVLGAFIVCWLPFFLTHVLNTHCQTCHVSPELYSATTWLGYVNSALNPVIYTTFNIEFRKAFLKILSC", "experiment": "Dopamine receptor filtration binding assay, [125I]-IABN competition, D3", "details": "mean Ki ± S.E.M., [125I]-IABN, HEK 293 membranes; unit printed in b5 only"}, "[5]": {"target": "D3 dopamine receptors (transfected HEK cells) (Homo sapiens, UniProt P35462)", "sequence (P35462 whole entry)": "as above", "experiment": "Whole cell forskolin-dependent adenylyl cyclase inhibition assay, D3", "format": "cell-based", "details": "compared to quinpirole"}, "[6]": {"details": "CycA […] mg/kg i.v. 30 min before tracer, 5 min post-injection"}, "[7]": {"details": "CycA […] mg/kg i.v. 30 min before tracer, 30 min post-injection"}, "[8]": {"details": "control rats, i.v., 5 min post-injection"}, "[9]": {"details": "control rats, i.v., 30 min post-injection"}, "[10]": {"details": "ratio of tracer uptake in CycA versus control group 30 min post injection"}}, "note": "Marks after values point to notes of the source that are not given here.", "data": [{"compound": "O=C(NC/C=C/CN1CCN(c2cccc(Cl)c2Cl)CC1)c1ccc(-c2ccccn2)cc1", "note": "[PG 01037]", "values": [{"measurement": "Substrate for P-gp", "setting": "[1]", "value": "substrate for P-gp"}]}, {"compound": "COc1ccccc1N1CCN(CCCCNC(=O)c2ccc(CC[18F])cc2)CC1", "note": "[[^18F]7, 4-(2-[^18F]-fluoroethyl)-N-(4-(4-(2-methoxyphenyl)piperazin-1-yl)butyl)benzamide]", "values": [{"measurement": "Blood %ID/gram, 5 min CycA", "setting": "[2]; [6]", "value": "0.156 ± 0.033", "unit": "%ID/gram"}, {"measurement": "Bone %ID/gram, 5 min CycA", "setting": "[2]; [6]", "value": "0.232 ± 0.015", "unit": "%ID/gram"}, {"measurement": "Fat %ID/gram, 5 min CycA", "setting": "[2]; [6]", "value": "0.062 ± 0.017", "unit": "%ID/gram"}, {"measurement": "Kidney %ID/gram, 5 min CycA", "setting": "[2]; [6]", "value": "1.782 ± 0.242", "unit": "%ID/gram"}, {"measurement": "Liver %ID/gram, 5 min CycA", "setting": "[2]; [6]", "value": "1.790 ± 0.286", "unit": "%ID/gram"}, {"measurement": "Lung %ID/gram, 5 min CycA", "setting": "[2]; [6]", "value": "1.423 ± 0.262", "unit": "%ID/gram"}, {"measurement": "Muscle %ID/gram, 5 min CycA", "setting": "[2]; [6]", "value": "0.158 ± 0.055", "unit": "%ID/gram"}, {"measurement": "Total brain %ID/gram, 5 min CycA", "setting": "[2]; [6]", "value": "0.421 ± 0.115", "unit": "%ID/gram"}, {"measurement": "Blood %ID/gram, 30 min CycA", "setting": "[2]; [7]", "value": "0.178 ± 0.018", "unit": "%ID/gram"}, {"measurement": "Bone %ID/gram, 30 min CycA", "setting": "[2]; [7]", "value": "0.168 ± 0.016", "unit": "%ID/gram"}, {"measurement": "Fat %ID/gram, 30 min CycA", "setting": "[2]; [7]", "value": "0.069 ± 0.011", "unit": "%ID/gram"}, {"measurement": "Kidney %ID/gram, 30 min CycA", "setting": "[2]; [7]", "value": "0.898 ± 0.076", "unit": "%ID/gram"}, {"measurement": "Liver %ID/gram, 30 min CycA", "setting": "[2]; [7]", "value": "1.870 ± 0.184", "unit": "%ID/gram"}, {"measurement": "Lung %ID/gram, 30 min CycA", "setting": "[2]; [7]", "value": "0.563 ± 0.016", "unit": "%ID/gram"}, {"measurement": "Muscle %ID/gram, 30 min CycA", "setting": "[2]; [7]", "value": "0.147 ± 0.006", "unit": "%ID/gram"}, {"measurement": "Total brain %ID/gram, 30 min CycA", "setting": "[2]; [7]", "value": "0.271 ± 0.068", "unit": "%ID/gram"}, {"measurement": "Increase in brain uptake after CycA administration at 5 min", "setting": "[2]; CycA pretreated versus control rats, 5 min post injection", "value": 6.3, "unit": "fold"}, {"measurement": "Increase in brain uptake after CycA administration at 30 min", "setting": "[2]; CycA pretreated versus control rats, 30 min post injection", "value": 2.7, "unit": "fold"}, {"measurement": "Blood %ID/gram, 5 min No Rx", "setting": "[2]; [8]", "value": "0.133 ± 0.018", "unit": "%ID/gram"}, {"measurement": "Bone %ID/gram, 5 min No Rx", "setting": "[2]; [8]", "value": "0.243 ± 0.041", "unit": "%ID/gram"}, {"measurement": "Fat %ID/gram, 5 min No Rx", "setting": "[2]; [8]", "value": "0.084 ± 0.036", "unit": "%ID/gram"}, {"measurement": "Kidney %ID/gram, 5 min No Rx", "setting": "[2]; [8]", "value": "1.582 ± 0.293", "unit": "%ID/gram"}, {"measurement": "Liver %ID/gram, 5 min No Rx", "setting": "[2]; [8]", "value": "2.035 ± 0.578", "unit": "%ID/gram"}, {"measurement": "Lung %ID/gram, 5 min No Rx", "setting": "[2]; [8]", "value": "1.182 ± 0.086", "unit": "%ID/gram"}, {"measurement": "Muscle %ID/gram, 5 min No Rx", "setting": "[2]; [8]", "value": "0.107 ± 0.017", "unit": "%ID/gram"}, {"measurement": "Blood %ID/gram, 30 min No Rx", "setting": "[2]; [9]", "value": "0.167 ± 0.018", "unit": "%ID/gram"}, {"measurement": "Bone %ID/gram, 30 min No Rx", "setting": "[2]; [9]", "value": "0.164 ± 0.018", "unit": "%ID/gram"}, {"measurement": "Fat %ID/gram, 30 min No Rx", "setting": "[2]; [9]", "value": "0.086 ± 0.013", "unit": "%ID/gram"}, {"measurement": "Kidney %ID/gram, 30 min No Rx", "setting": "[2]; [9]", "value": "0.952 ± 0.100", "unit": "%ID/gram"}, {"measurement": "Liver %ID/gram, 30 min No Rx", "setting": "[2]; [9]", "value": "2.169 ± 0.113", "unit": "%ID/gram"}, {"measurement": "Lung %ID/gram, 30 min No Rx", "setting": "[2]; [9]", "value": "0.668 ± 0.057", "unit": "%ID/gram"}, {"measurement": "Muscle %ID/gram, 30 min No Rx", "setting": "[2]; [9]", "value": "0.143 ± 0.011", "unit": "%ID/gram"}, {"measurement": "Total brain %ID/gram, 30 min No Rx", "setting": "[2]; [9]", "value": "0.098 ± 0.012", "unit": "%ID/gram"}, {"measurement": "Bone activity levels from 5 min to 30 min (metabolic defluorination)", "setting": "[2]; normal rats", "value": "No accumulation"}, {"measurement": "Blood CycA:No Rx", "setting": "[2]; [10]", "value": 1.06}, {"measurement": "Bone CycA:No Rx", "setting": "[2]; [10]", "value": 1.02}, {"measurement": "Fat CycA:No Rx", "setting": "[2]; [10]", "value": 0.81}, {"measurement": "Kidney CycA:No Rx", "setting": "[2]; [10]", "value": 0.94}, {"measurement": "Liver CycA:No Rx", "setting": "[2]; [10]", "value": "0.86 ^e"}, {"measurement": "Lung CycA:No Rx", "setting": "[2]; [10]", "value": "0.84 ^d"}, {"measurement": "Muscle CycA:No Rx", "setting": "[2]; [10]", "value": 1.03}, {"measurement": "Total brain CycA:No Rx", "setting": "[2]; [10]", "value": "2.77 ^f"}]}, {"compound": "COc1ccccc1N1CCN(CCCCNC(=O)c2ccc(CCF)cc2)CC1", "note": "[Compound 7, 4-(2-fluoroethyl)-N-(4-(4-(2-methoxyphenyl)piperazin-1-yl)butyl)benzamide]", "values": [{"measurement": "%IA D2", "setting": "[3]", "value": "35 ± 1", "unit": "%"}, {"measurement": "D3 (Ki)", "setting": "[4]", "value": "subnanomolar"}]}, {"compound": "COc1ccccc1N1CCN(CCCCNC(=O)c2ccc(N(C)C)cc2)CC1", "note": "[Compound 6, 4-(dimethylamino)-N-(4-(4-(2-methoxyphenyl)piperazin-1-yl)butyl)benzamide]", "values": [{"measurement": "Functional classification at D3 dopamine receptors", "setting": "[5]", "value": "weak partial agonist/antagonist"}, {"measurement": "%IA D2", "setting": "[3]", "value": "34 ± 3", "unit": "%"}, {"measurement": "D3 (Ki)", "setting": "[4]", "value": "subnanomolar"}]}]}
